From paper PMC7444767 (British Journal of Clinical Pharmacology, 2020)

Assays:
healthy participants = test: Safety assessment; format: in vivo, human; details: for Dizziness / Dysmenorrhoea / Headache / Myalgia / Nausea / Oral herpes / Rash / Tension headache / Throat irritation / Upper respiratory tract infection: all branebrutinib doses
[1] = Plasma pharmacokinetics by validated LC–MS/MS; format: in vivo, human; details: for AUC(0-inf) / Cmax / half-life / Tmax / Vd/F: human, plasma; for AUC(0-inf): GM AUCinf; for Cmax: GM Cmax; for Tmax: Median Tmax
[2] = biological target: Bruton's tyrosine kinase (BTK) (Homo sapiens, UniProt Q06187); test: BTK occupancy in blood by immunocapture LC–MS/MS; format: in vivo; details: for Time at which BTK occupancy reached steady state: MAD
Method in brief: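 Healthy volunteers in SAD and MAD parts (MAD doses 0.3–10 mg). Whole blood in ACD-A was lysed at once in buffer with protease inhibitor and a Cys481-reactive quencher, shaken 1 h at room temperature, and stored ≤−70°C. Anti-BTK bead immunocapture, on-bead trypsin digest, and LC–MS/MS of drug- or quencher-bound Cys481 peptide (residues 467–487). Occupancy = DB/(DB+QB)×100, and total BTK was also derived.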

[3] = test system: peripheral blood B‐cell populations; test: Peripheral blood B-cell subsets; format: in vivo, human; details: MAD part
Method in brief: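 Double-blind, placebo-controlled multiple-ascending-dose part in healthy adults aged 18–55 y (BMI 18–32 kg m−2), randomised 3:1 to test compound or placebo. Oral dosing once daily for 14 days at 0.3, 1, 3 or 10 mg, with 14 days of post-dosing follow-up. Peripheral blood B-cell subsets measured and summarised with descriptive statistics.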

[4] = test system: serum immunoglobulin levels; test: Serum immunoglobulins; format: in vivo, human; details: both parts (SAD and MAD)
Method in brief: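 Healthy adults aged 18–55 y, randomised 3:1 to test compound or placebo, double-blind. Single-ascending-dose part: one oral dose of 0.3, 1, 3, 10 or 30 mg (n = 6 each; placebo n = 10). Multiple-ascending-dose part: oral dosing daily for 14 days at 0.3–10 mg. Serum immunoglobulins measured in both parts and summarised descriptively.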

BTK = details: cited from earlier work
[5] = test system: murine models of collagen‐ and collagen antibody–induced arthritis; details: administered orally once daily (QD); both arthritis models; cited from earlier work
[6] = preclinical studies; cited from earlier work
EGFR kinases = details: in vitro assessment; cited from earlier work
[7] = oral, 0.3 mg, JMAD part (day 14), 0.3 mg QD, n = 6
[8] = oral, 0.3 mg, MAD part (day 14), 0.3 mg QD, n = 6
[9] = oral, 1 mg, MAD part (day 14), 1 mg QD, n = 6
[10] = oral, 1 mg, SAD part (day 1), 1 mg, n = 6
[11] = oral, 3 mg, JMAD part (day 14), 3 mg QD, n = 6
[12] = oral, 3 mg, MAD part (day 14), 3 mg QD, n = 6
[13] = oral, 3 mg, SAD part (day 1), 3 mg, n = 6
[14] = oral, 10 mg, JMAD part (day 14), 10 mg QD, n = 6
[15] = oral, 10 mg, MAD part (day 14), 10 mg QD, n = 5
[16] = oral, 10 mg, SAD part (day 1), 10 mg, n = 6
[17] = oral, 30 mg, SAD part (day 1), 30 mg, n = 6

Bruton's tyrosine kinase (BTK), sequence (Q06187 whole entry, the tested form may be a part): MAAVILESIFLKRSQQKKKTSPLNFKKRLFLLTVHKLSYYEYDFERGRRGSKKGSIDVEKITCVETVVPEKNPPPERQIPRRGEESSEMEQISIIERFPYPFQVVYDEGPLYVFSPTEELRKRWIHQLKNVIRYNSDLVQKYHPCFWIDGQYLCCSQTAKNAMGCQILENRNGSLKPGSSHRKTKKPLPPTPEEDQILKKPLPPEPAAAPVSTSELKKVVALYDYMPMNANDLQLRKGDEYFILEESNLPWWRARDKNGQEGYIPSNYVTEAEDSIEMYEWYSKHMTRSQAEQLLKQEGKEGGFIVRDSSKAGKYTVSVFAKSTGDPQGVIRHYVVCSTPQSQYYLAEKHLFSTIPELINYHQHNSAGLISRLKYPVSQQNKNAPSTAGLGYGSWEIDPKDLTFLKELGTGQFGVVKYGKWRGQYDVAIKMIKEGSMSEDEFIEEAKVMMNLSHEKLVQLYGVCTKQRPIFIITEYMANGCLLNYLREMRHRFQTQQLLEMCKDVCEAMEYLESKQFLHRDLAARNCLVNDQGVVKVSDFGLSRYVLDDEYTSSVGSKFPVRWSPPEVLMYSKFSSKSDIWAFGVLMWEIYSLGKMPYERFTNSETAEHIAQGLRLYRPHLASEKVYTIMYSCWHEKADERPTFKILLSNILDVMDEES

CC#CC(=O)N[C@H]1CCCN(c2c(F)cc(C(N)=O)c3[nH]c(C)c(C)c23)C1 [Branebrutinib]
Dizziness (healthy participants; JMAD part, n = 18): 0 (0.0) n (%) | Dysmenorrhoea (healthy participants; JMAD part, n = 18): 2 (11.1) n (%) | Headache (healthy participants; JMAD part, n = 18): 1 (5.6) n (%) | Myalgia (healthy participants; JMAD part, n = 18): 0 (0.0) n (%) | Nausea (healthy participants; JMAD part, n = 18): 0 (0.0) n (%) | Oral herpes (healthy participants; JMAD part, n = 18): 0 (0.0) n (%) | Rash (healthy participants; JMAD part, n = 18): 0 (0.0) n (%) | Tension headache (healthy participants; JMAD part, n = 18): 0 (0.0) n (%) | Throat irritation (healthy participants; JMAD part, n = 18): 0 (0.0) n (%) | Upper respiratory tract infection (healthy participants; JMAD part, n = 18): 0 (0.0) n (%) | Serious AE (psychosis) leading to study discontinuation, number (healthy participants; MAD part, 10‐mg cohort, Day 10, considered not related to study drug): 1 | Any AE (healthy participants; MAD part, QD 14 days, all branebrutinib doses 0.3-10 mg, n = 24): 17 (70.8) n (%) | Dizziness (healthy participants; MAD part, n = 24): 0 (0.0) n (%) | Dysmenorrhoea (healthy participants; MAD part, n = 24): 0 (0.0) n (%) | Headache (healthy participants; MAD part, n = 24): 8 (33.3) n (%) | Myalgia (healthy participants; MAD part, n = 24): 0 (0.0) n (%) | Nausea (healthy participants; MAD part, n = 24): 2 (8.3) n (%) | Oral herpes (healthy participants; MAD part, n = 24): 3 (12.5) n (%) | Rash (healthy participants; MAD part, n = 24): 0 (0.0) n (%) | Tension headache (healthy participants; MAD part, n = 24): 2 (8.3) n (%) | Throat irritation (healthy participants; MAD part, n = 24): 0 (0.0) n (%) | Upper respiratory tract infection (healthy participants; MAD part, n = 24): 4 (16.7) n (%) | Dizziness (healthy participants; SAD part, n = 30): 3 (10.0) n (%) | Dysmenorrhoea (healthy participants; SAD part, n = 30): 2 (6.7) n (%) | Headache (healthy participants; SAD part, n = 30): 4 (13.3) n (%) | Myalgia (healthy participants; SAD part, n = 30): 2 (6.7) n (%) | Nausea (healthy participants; SAD part, n = 30): 2 (6.7) n (%) | Oral herpes (healthy participants; SAD part, n = 30): 1 (3.3) n (%) | Rash (healthy participants; SAD part, n = 30): 2 (6.7) n (%) | Tension headache (healthy participants; SAD part, n = 30): 0 (0.0) n (%) | Throat irritation (healthy participants; SAD part, n = 30): 2 (6.7) n (%) | Upper respiratory tract infection (healthy participants; SAD part, n = 30): 3 (10.0) n (%) | Any AE (healthy participants; SAD part, single dose, all branebrutinib doses 0.3-30 mg, n = 30): 18 (60.0) n (%) | Dose‐related trend in AEs (healthy participants; across both parts of the trial): no dose‐related trend | Tolerability (healthy participants; single or multiple doses in healthy participants): well tolerated | GM CLT/F (apparent total body clearance) ([1]; JMAD part (day 14), 0.3 mg QD, n = 5): 94.0 (n = 5) L/hr | GM CLT/F (apparent total body clearance) ([1]; JMAD part (day 14), 3 mg QD, n = 6): 109 (n = 6) L/hr | GM CLT/F (apparent total body clearance) ([1]; JMAD part (day 14), 10 mg QD, n = 6): 72.2 (n = 6) L/hr | GM CLT/F (apparent total body clearance) ([1]; MAD part (day 14), 0.3 mg QD, n = 5): 81.3 (n = 5) L/hr | GM CLT/F (apparent total body clearance) ([1]; MAD part (day 14), 1 mg QD, n = 6): 95.5 (n = 6) L/hr | GM CLT/F (apparent total body clearance) ([1]; MAD part (day 14), 3 mg QD, n = 6): 98.1 (n = 6) L/hr | GM CLT/F (apparent total body clearance) ([1]; MAD part (day 14), 10 mg QD, n = 5): 99.5 (n = 5) L/hr | Accumulation following administration of multiple doses ([1]; MAD, QD 14 days): No accumulation | GM CLT/F (apparent total body clearance) ([1]; SAD part (day 1), 0.3 mg single oral dose, n = 6): 126 L/h | GM CLT/F (apparent total body clearance) ([1]; SAD part (day 1), 1 mg, n = 6): 124 L/h | GM CLT/F (apparent total body clearance) ([1]; SAD part (day 1), 3 mg, n = 6): 122 L/h | GM CLT/F (apparent total body clearance) ([1]; SAD part (day 1), 10 mg, n = 6): 99.6 L/h | GM CLT/F (apparent total body clearance) ([1]; SAD part (day 1), 30 mg, n = 6): 106 L/h | Time to drop to undetectable plasma levels ([1]; after single or multiple doses): ≤ 24 h | AUC(0-inf) ([1]; oral, 0.3 mg, JMAD part (day 14), 0.3 mg QD, n = 5): 3.2 ng·h/mL | AUC(0-inf) ([1]; oral, 0.3 mg, MAD part (day 14), 0.3 mg QD, n = 5): 3.7 ng·h/mL | Cmax [1, 7]: 2 ng/mL | Cmax [1, 8]: 2.2 ng/mL | half-life ([1]; oral, 0.3 mg, Mean t1/2, JMAD part (day 14), 0.3 mg QD, n = 5): 54.6 min | half-life ([1]; oral, 0.3 mg, Mean t1/2, MAD part (day 14), 0.3 mg QD, n = 5): 78 min | Tmax [1, 7]: 30 min | Tmax [1, 8]: 60 min | Vd/F ([1]; oral, 1 mg): 255 L | AUC(0-inf) [1, 9]: 10.5 ng·h/mL | AUC(0-inf) [1, 10]: 8.1 ng·h/mL | Cmax [1, 9]: 5.9 ng/mL | Cmax [1, 10]: 4.6 ng/mL | half-life ([1]; oral, 1 mg, Mean t1/2, MAD part (day 14), 1 mg QD, n = 6): 99.6 min | half-life ([1]; oral, 1 mg, Mean t1/2, SAD part (day 1), 1 mg, n = 6): 95.4 min | Tmax [1, 9]: 30 min | Tmax [1, 10]: 30 min | Vd/F ([1]; oral, 3 mg): 304 L | AUC(0-inf) [1, 11]: 27.4 ng·h/mL | AUC(0-inf) [1, 12]: 30.6 ng·h/mL | AUC(0-inf) [1, 13]: 24.5 ng·h/mL | Cmax [1, 11]: 16.3 ng/mL | Cmax [1, 12]: 17.8 ng/mL | Cmax [1, 13]: 14.2 ng/mL | half-life ([1]; oral, 3 mg, Mean t1/2, JMAD part (day 14), 3 mg QD, n = 6): 90.6 min | half-life ([1]; oral, 3 mg, Mean t1/2, MAD part (day 14), 3 mg QD, n = 6): 98.4 min | half-life ([1]; oral, 3 mg, Mean t1/2, SAD part (day 1), 3 mg, n = 6): 104 min | Tmax [1, 11]: 30 min | Tmax [1, 12]: 30 min | Tmax [1, 13]: 48 min | Vd/F ([1]; oral, 10 mg): 221 L | AUC(0-inf) [1, 14]: 139 ng·h/mL | AUC(0-inf) [1, 15]: 101 ng·h/mL | AUC(0-inf) [1, 16]: 100 ng·h/mL | Cmax [1, 14]: 97.2 ng/mL | Cmax [1, 15]: 60.5 ng/mL | Cmax [1, 16]: 66.6 ng/mL | half-life ([1]; oral, 10 mg, Mean t1/2, JMAD part (day 14), 10 mg QD, n = 6): 102 min | half-life ([1]; oral, 10 mg, Mean t1/2, MAD part (day 14), 10 mg QD, n = 5): 104 min | half-life ([1]; oral, 10 mg, Mean t1/2, SAD part (day 1), 10 mg, n = 6): 93.6 min | Tmax [1, 14]: 30 min | Tmax [1, 15]: 30 min | Tmax [1, 16]: 30 min | Vd/F ([1]; oral, 30 mg): 245 L | AUC(0-inf) [1, 17]: 282 ng·h/mL | Cmax [1, 17]: 179 ng/mL | half-life ([1]; oral, 30 mg, Mean t1/2, SAD part (day 1), 30 mg, n = 6): 97.8 min | Tmax [1, 17]: 30 min | Vd/F ([1]; po, 0.3 mg): 216 L | Trough observed concentrations ([1]; multiple doses, LLOQ 0.100 ng mL^−1): below the LLOQ | Systemic exposure vs dose ([1]; single or multiple doses): dose‐proportional | Time at which BTK occupancy reached steady state ([2]; 0.3‐mg dose group): 14 days | Time at which BTK occupancy reached steady state ([2]; 10‐mg dose group): 1 days | Doses projected to be efficacious (BTK occupancy >90% at steady state) ([2]; at steady state, QD): ≥ 1 mg | Effect on peripheral blood B‐cell populations [3]: no obvious effect | Effect on serum immunoglobulin levels [4]: no obvious effect | Selectivity for BTK over 4 related Tec family kinases (BTK): < 5000 fold | Selectivity for BTK over 240 other kinases (BTK): > 5000 fold | Doses at which maximal efficacy was observed [5]: ≥ 0.5 mg/kg | Brain penetration [6]: < 5 % of plasma concentration | Activity against EGFR kinases (EGFR kinases): lacks activity
